Bioassay records as filed in PubChem.
Most compounds without a hit are left out; they make up all but 3.7% or so of the library.
Kir21 block – blocks the mouse Kir2.1 inward-rectifier potassium channel. P35561. HEK293-Kir2.1, FluxOR thallium flux fluorescence; active compounds read low. B-score at 10 µM. hit rate 0.85% among 310,000;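 active means fluorescence ratio B-score at or below minus 3 SD of library scores, with starting-brightness B-score within 2 SD, cut at about -4.2 in these data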;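 further: channel flux triggered by added potassium and thallium sulfate stimulus; B-score of peak minus minimum fluorescence over baseline after thallium stimulus; more negative B-score means stronger Kir2.1 block with less thallium influx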
Target sequence (P35561 whole entry, looked up): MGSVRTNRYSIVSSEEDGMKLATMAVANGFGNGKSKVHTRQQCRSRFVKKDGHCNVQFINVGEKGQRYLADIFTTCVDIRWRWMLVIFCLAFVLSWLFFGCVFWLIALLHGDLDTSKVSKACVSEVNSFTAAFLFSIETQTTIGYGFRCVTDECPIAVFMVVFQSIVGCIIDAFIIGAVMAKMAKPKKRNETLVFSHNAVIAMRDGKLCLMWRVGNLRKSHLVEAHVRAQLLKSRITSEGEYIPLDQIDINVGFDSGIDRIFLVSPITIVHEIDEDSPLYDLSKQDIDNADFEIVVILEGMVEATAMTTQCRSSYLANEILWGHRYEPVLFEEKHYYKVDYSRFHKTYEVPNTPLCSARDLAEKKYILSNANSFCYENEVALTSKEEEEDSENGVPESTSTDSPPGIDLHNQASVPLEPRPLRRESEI
KCNK9 block – human KCNK9 channel inhibition. B-score at 10 µM. hit rate 1.2% among 310,000. HEK293 KCNK9, FluxOR thallium flux fluorescence; active compounds read low. AID 488922;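 active means ratio B-score over 3 SD below the library mean, with starting fluorescence within 5 SD of its mean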;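 further: negative B-score means less thallium flux so channel inhibition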
hERG rescue – shields human hERG channel from block by proarrhythmic agents; Q12809; CHO-hERG, FluxOR thallium flux, dofetilide IC70 present; activation (rescue from dofetilide block), less the hit threshold, % at 10 µM; hit rate 0.51% among 310,000;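 active means activation above the mean of controls blocked by dofetilide plus 5 SD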;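 further: thallium influx through hERG after potassium depolarization seen as dye fluorescence rise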
KCNQ1 block – human KCNQ1 channel inhibition; P51787; CHO-K1 KCNQ1, FluxOR thallium flux fluorescence; active compounds read high; B-score at 10 µM; hit rate 1.3% among 310,000; AID 2642;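 active means compounds whose thallium flux B-score, printed positive for inhibition, exceeds three library SD while starting fluorescence stays within three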;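 further: channel opened by potassium depolarization with thallium stimulus after 20 min compound exposure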
KCNK3 block – human KCNK3 channel inhibition, primary screen; B-score at 10 µM; hit rate 0.84% among 340,000; O14649; CHO-KCNK3 thallium flux, FluxOR fluorescence; active compounds read low;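 active means B-score under library mean minus 4 SD, starting fluorescence ratio at most library mean plus 5 SD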;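 further: more negative B-score means stronger inhibition of thallium flux through KCNK3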
KCNQ1 act – potentiates or activates the human KCNQ1 potassium channel; CHO-K1 KCNQ1, thallium flux FluxOR fluorescence; active compounds read high; hit rate 0.35% among 310,000; P51787; B-score at 10 µM;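 active means fluorescence ratio B-score, a plate-corrected score, at least three library SD, with initial intensity B-score within 5 SD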
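Assay system: stable KCNQ1 CHO-K1 line; medium: assay buffer, equal DMSO in all wells; timing: 90 min dye loading and 20 min compound exposure, both at room temperature; technique: kinetic FluxOR thallium fluorescence, 10-s 1-Hz baseline, 110-s post-stimulus read; read-out basis: B score of baseline-normalized fluorescence ratio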
The depositor's hits bear a star; i = inactive; nt = no result shown.

SMILES	Kir21 block	KCNK9 block	hERG rescue	KCNQ1 block	KCNK3 block	KCNQ1 act
COc1ccc(C2/C=C\CN(Cc3ccco3)CC(=O)N2Cc2ccc(F)cc2)cc1 (stereo not given)	-0.84	-6.88*	-7.3	i	i	i
COc1ccc(CN2[C@@H](CC(=O)O)c3cc(C(F)(F)F)ccc3S2(=O)=O)cc1	-0.48	i	6.4*	i	i	i
CC1CCC(CC(=O)O)(C(=O)O)CC1 (stereo not given)	nt	nt	nt	nt	i	nt
COc1ccc(CN(Cc2cccn2C)S(=O)(=O)c2ccc(F)cc2)cc1	1.43	-6.85*	-2.1	i	i	i
COC(=O)c1sc(NC(=O)CSc2n[nH]c(N)n2)c(C(=O)OC)c1C	-1.31	i	-11.7	i	i	i
Oc1cccc2c(NC(=S)Nc3ccc(SC(F)F)cc3)cccc12	0.3	i	-10.7	11*	i	i
Cc1ccc(-c2csc3nc[nH]c(=S)c23)cc1C	0.15	i	55.9*	i	i	24*
NC(N)=N/N=C/c1ccc(OCc2ccccc2)c(OCc2ccccc2)c1	0	i	-18.3	6*	i	i
C=CCC[C@@H](Cc1ccc(F)cc1)C(=O)OCCNC(=O)[C@H](CC=C)CC(=O)NCCO	nt	nt	nt	nt	i	nt
CCN(CC)CC#CCC(C)(c1ccccc1)c1ccccc1	-8.87*	i	-8.0	i	i	i
CCOC(=O)N1CCN(c2nc3ccccc3nc2C(C#N)C(=O)NCCc2ccccc2)CC1 (stereo not given)	0.38	i	-13.9	8*	i	i
COc1cccc(CC2(CO)CCN(C(=O)NC3CCCCC3)CC2)c1	-0.78	i	8.7*	i	i	i
CCOc1ccc2c(c1)sc(N)[n+]2Cc1cc(C)cc2cccnc12	-4.34*	i	-21.7	i	i	i
CC(=O)Nc1cc2c(c([N+](=O)[O-])c1C)C(C)(C)CC2(C)C	nt	nt	nt	nt	i	nt
COc1cnc(-c2ccccn2)nc1Oc1ccc(Cl)c2ccccc12	1.28	-8.06*	-3.9	i	i	i
Cc1ccc(S(=O)(=O)CC(=O)Nc2nc(-c3ccccc3)cs2)cc1	0.85	i	-8.1	6*	i	i
CCN(C(=O)CN1C(=O)NC2(CCc3ccccc32)C1=O)C1CCCCC1 (stereo not given)	-0.28	i	-18.0	i	i	i
CC(OC(=O)Cc1coc2ccc3ccccc3c12)C(=O)Nc1ncc(Cl)cc1Cl (stereo not given)	-5.56*	i	-3.0	i	i	i
CCC(=O)c1ccc(OCC(=O)OCC(=O)Nc2cccc(S(=O)(=O)N3CCCC3)c2)cc1	nt	nt	nt	nt	i	nt
CC1=NN(S(=O)(=O)c2ccc(Cl)cc2Cl)C(=O)c2ccccc2O1	-4.83*	i	-12.6	i	i	i
CC(C)(C)c1ccccc1OCC(=O)Nc1ccccc1C(=O)NCc1cccnc1	-5.95*	i	-14.3	i	i	i
CCOC(=O)c1cc([N+](=O)[O-])sc1NC(=O)c1ccc(S(=O)(=O)N2CC3(C)CC2CC(C)(C)C3)cc1 (stereo not given)	1.34	i	-12.0	8*	i	i
O=C(NC(=S)/C(=C1\CCCCCN1)[N+](=O)[O-])c1ccccc1	nt	nt	nt	nt	i	nt
Cc1nn(S(=O)(=O)c2ccccc2)c(C)c1Sc1ccc([N+](=O)[O-])cc1	0.23	i	-11.4	i	i	i
Cc1ccc(S(=O)(=O)NC(=O)N2CCCC2)cc1	nt	nt	nt	nt	i	nt
SMILES	Kir21 block	KCNK9 block	hERG rescue	KCNQ1 block	KCNK3 block	KCNQ1 act
NC(N)=N/N=C/c1ccccc1	-1.46	i	-9.1	i	i	i
C=CC(=O)Nc1cccc(CN2C(=O)N(c3cc(OC)cc(OC)c3)Cc3cnc(NCCCCN(CC)CC)nc32)c1	nt	nt	nt	nt	i	nt
O=C(c1ccco1)N1CCN(C(=O)c2cc3sccc3n2Cc2ccccc2)CC1	-0.01	i	-18.6	i	i	i
Cc1ccc(NC(=O)Cn2c(=O)n(Cc3ccco3)c(=O)c3ccccc32)c(C)c1	-1.02	i	-4.6	i	i	i
O=C1C(=O)N(CCS(=O)(=O)c2ccccc2)c2ccc(F)cc21	0.23	i	-10.9	i	i	i
Clc1ncnc2c1oc1ccccc12	1.49	i	-17.9	i	i	i
O=C(c1cccc(S(=O)(=O)N2CCCc3ccccc32)c1)N1CCN(c2ccccc2)CC1	nt	nt	nt	nt	-9.52*	nt
COc1ccc(C(CNC(=O)c2ccc(Cl)c(NC(=O)c3cccs3)c2)N2CCCC2)cc1 (stereo not given)	0.02	i	-10.3	i	i	i
Cc1nnc(C)n1/N=C/c1cc(Br)cc(Br)c1O	-2.56	i	12.2*	i	i	15*
Cn1cc([N+](=O)[O-])c(C(=O)N/N=C/c2ccccc2)n1	2.22	i	4.7*	i	i	i
COC(=O)c1ccccc1Sc1c(/C=N/OC(=O)c2ccccc2)c(C(F)(F)F)nn1C	0.68	i	-4.8	i	i	i
Cc1ccc(CN2C(=O)CSC2c2ccc(F)cc2)cc1 (stereo not given)	-1.42	i	-4.8	i	i	i
O=C(CSc1ccc(Cl)cc1)N/N=C/c1cccnc1	-0.68	i	8.2*	i	i	i
CCCc1cc(=O)[nH]c(SCC(=O)N(Cc2ccccc2)C(C)C)n1	0.41	-6.99*	-4.6	i	i	i
Cc1ccc(SCc2cc(=O)[nH]c(Nc3nc(C)c4ccc(C)cc4n3)n2)cc1	0	i	-10.5	i	i	i
Cc1cccc(C(=O)Nc2sc(C(=O)N3CCCC3)c(C)c2C#N)c1	0.94	i	-7.1	i	i	i
O=C(Nc1ccccc1N1CCN(c2ccc(F)cc2)CC1)C12CC3CC(CC(C3)C1)C2	-1.43	-7.03*	-9.1	i	i	i
C/C(=N\NC(=S)NCc1ccccc1)c1ccco1	-0.8	i	4.9*	i	i	i
CCOc1ccccc1CNS(=O)(=O)c1ccc2[nH]c(=O)sc2c1	-5.18*	i	-7.2	i	i	i
COc1ccc2nc(NC(=O)CCNC(=O)c3ccco3)sc2c1	nt	nt	nt	nt	i	nt
CC(C)(O)/C=C/C[C@](C)(O)C1CC[C@]2(C)C1[C@H](O[C@H]1O[C@@H](CO)[C@H](O)[C@@H](O)[C@@H]1O)CC1[C@@]3(C)CC[C@H](O)C(C)(C)C3[C@@H](O)C[C@]12C (stereo not given in full)	nt	nt	nt	nt	i	nt
O=C(Nc1ccccc1)C1C2CCC3C(CCC21)C3(Cl)Cl (stereo not given)	-0.52	i	-1.2	i	i	i
Cc1cccc(C(=O)Nc2sc(C)c(-c3ccccc3)c2C#N)c1	2.01	i	-5.1	6*	i	i
O=C(Nc1ccc(Br)cc1)c1cccc2c1C(=O)N(C1CCCCC1)C2	0.42	i	-9.1	i	i	i
CCN(CC)C(=O)C1CCN(Cc2ccc(OCc3ccccc3)c(OC)c2)CC1	-1	i	-6.3	i	i	i
Cc1cc(C)c2sc(NC(=O)C3=COCCO3)nc2c1	0.02	i	-8.8	i	i	i
